Laboratory results taken from ChEMBL document CHEMBL1122161, “Irreversible enzyme inhibitors. 202. Candidate active-site-directed irreversible inhibitors of 5-fluoro-2'-deoxyuridine phosphorylase from Walker 256 rat tumor derived from 1-benzyl-5-(3-ethoxybenzyl)uracil” (J Med Chem, 1982).

Experiments:
[1] = (§1) Ability for reversible inhibition of Walker 256 5-Fluoro-2'-deoxyuridine Phosphorylase; parameters: species or system Rattus norvegicus; settings: read-out: I 50
Method in brief: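 Enzyme from Walker 256 rat tumor, assayed with 400 μM FUDR as substrate in pH 5.9 arsenate-succinate buffer with 10% Me2SO. Value reported as concentration giving 50% inhibition.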

Rattus norvegicus = species on record: Rattus norvegicus; assay: Irreversible inhibition of Walker 256 FUDR phosphorylase; expressed as Vo/Vi, velocity without inhibitor to that of velocity with inhibitor
Method in brief: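 Walker 256 FUDR phosphorylase preincubated 20 min at ambient temperature with 20 μM (final) inhibitor in pH 5.9 arsenate-succinate buffer, 10% Me2SO, alongside zero-time tubes. Unbound inhibitor then removed by two 1-octanol extractions. Remaining activity assayed after adding 4 mM FUDR stock, stopped with 5% trichloroacetic acid, read as for reversible assay. V0/Vi of 2 corresponds to 50% inhibition.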

[2] = as §1; parameters: species or system Rattus norvegicus; settings: read-out: I50
Method in brief: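 Walker 256 rat tumor FUDR phosphorylase (uridine-deoxyuridine phosphorylase) was assayed with 400 μM FUDR substrate in pH 5.9 arsenate-succinate buffer containing 10% Me2SO. The value is the inhibitor concentration giving 50% inhibition (I50).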

Structure (SMILES)	IC50 [2]	IC50 [1]	Ratio (Rattus norvegicus)
CCOc1cccc(Cc2cn(Cc3cccc(NC(=O)c4ccc(S(=O)(=O)F)cc4)c3)c(=O)[nH]c2=O)c1	–	2500 nM	1
Oc1ncc(Cc2ccccc2)c(O)n1	5300 nM	–	–
CCOc1cccc(Cc2cn(Cc3cccc(NC(=O)c4cccc(S(=O)(=O)F)c4)c3)c(=O)[nH]c2=O)c1	–	3200 nM	1.1
CCOc1cccc(Cc2cnc(O)nc2O)c1	–	1400 nM	–
CCOc1cccc(Cc2cn(Cc3ccc(NC(=O)c4cccc(S(=O)(=O)F)c4)cc3)c(=O)[nH]c2=O)c1	–	33000 nM	1
CCOc1cccc(Cc2cn(Cc3cccc(NC(=O)Nc4cccc(S(=O)(=O)F)c4)c3)c(=O)[nH]c2=O)c1	–	1100 nM	1.2
CCOc1cccc(Cc2cn(Cc3ccccc3)c(=O)[nH]c2=O)c1	–	1200 nM	–
CCOc1cccc(Cc2cn(Cc3ccc(NC(=O)c4ccc(S(=O)(=O)F)cc4)cc3)c(=O)[nH]c2=O)c1	–	15000 nM	1
CCOc1cccc(Cc2cn(Cc3cccc(NC(=O)Nc4ccc(S(=O)(=O)F)cc4)c3)c(=O)[nH]c2=O)c1	–	1900 nM	1.1

Now from value to compound, other results behind:

IC50 [2]	Structure (SMILES)	IC50 [1]	Ratio (Rattus norvegicus)
1200 nM	CCOc1cccc(Cc2cn(Cc3cccc(NC(=O)c4ccccc4)c3)c(=O)[nH]c2=O)c1	–	1.2
2600 nM	O=c1[nH]c(=O)n(Cc2ccccc2)cc1Cc1ccccc1	–	–
6200 nM	Cn1cc(Cc2ccccc2)c(=O)[nH]c1=O	–	–
3800 nM	CCOc1cccc(Cc2cn(Cc3ccc(NC(=O)c4ccccc4)cc3)c(=O)[nH]c2=O)c1	–	–
1900 nM	COc1cccc(Cc2cnc(O)nc2O)c1	–	–
5700 nM	O=c1[nH]c(=O)n(CCCOc2ccccc2)cc1Cc1ccccc1	–	–
500 nM	Oc1ncc(Cc2cccc(OCc3ccccc3)c2)c(O)n1	–	–
2500 nM	O=c1[nH]c(=O)n(Cc2ccccc2)cc1Cc1cccc(OCc2ccccc2)c1	–	–
